Measured values reported in ChEMBL document CHEMBL6121049, “Discovery of Orally Available Prodrugs of Itaconate and Derivatives” (J Med Chem, 2025).
Active and inactive are the calls of the source. The calls are words filed in the database; no cut-off is given here.

Experiments:
[1] = Metabolic stability in human skin homogenate assessed as compound remaining at 10 uM measured after 1 hrs by LC-MS analysis; type: ADME, tissue-based, Skin of body; settings: tissue homogenate
[2] = Chemical stability in pH 7.4 assessed as compound remaining at 10 uM measured after 1 hrs by LC-MS/MS analysis; type: physicochemical; settings: buffer, pH 7.4, 1 h
Method in brief: (§1)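 Compounds incubated in buffers at pH 1.2, 4.5 or 7.4 at 37 °C for 1 h; prodrug disappearance followed by LC–MS/MS as % remaining.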

[3] = Chemical stability in pH 1.2 assessed as compound remaining at 10 uM measured after 1 hrs by LC-MS/MS analysis; type: physicochemical; settings: buffer, pH 1.2, 1 h; method in brief: as §1
[4] = Metabolic stability in human plasma assessed as compound remaining at 10 uM measured after 1 hrs by LC-MS analysis; type: ADME, cell-free
Method in brief: (§2)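 Prodrugs (10 μM) spiked into mouse or human plasma, shaken at 37 °C; samples at 0 and 60 min quenched in cold acetonitrile with losartan internal standard, centrifuged, diluted, run by LC-HRMS; % remaining from analyte/IS peak-area ratio.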

[5] = Metabolic stability in mouse skin homogenate assessed as compound remaining at 10 uM measured after 1 hrs by LC-MS analysis; type: ADME, tissue-based, Skin of body; settings: tissue homogenate
[6] = Metabolic stability in mouse plasma assessed as compound remaining at 10 uM measured after 1 hrs by LC-MS analysis; type: ADME, cell-free; method in brief: as §2
[7] = Chemical stability in pH 4.5 assessed as compound remaining at 10 uM measured after 1 hrs by LC-MS/MS analysis; type: physicochemical; settings: buffer, pH 4.5, 1 h; method in brief: as §1
[8] = Permeability of the compound at pH 7.4 incubated for 4 hrs by PAMPA-GIT assay; type: ADME; settings: pH 7.4, 4 h
Method in brief: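 PAMPA-GIT sandwich: acceptor filter coated with GIT-0 lipid; donor holds 10 μM compound in pH 7.4 buffer with 0.2% DMSO, acceptor pH 7.4 sink buffer; 4 h at room temperature; both compartments sampled by LC-MS/MS; effective permeability Pe calculated with membrane retention correction.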

[9] = Immunomodulatory activity in NHEK cells assessed as inhibition of IL-6 mRNA expression at 100 uM preincubated for 2 days and measured after 24 hrs by TaqMan RTPCR analysis; type: functional; settings: Homo sapiens, 48 h, time 2 day
[10] = Prodrug conversion in C57BL6 mouse plasma assessed as itaconic acid half life at 100 mg/kg, po measured after 24 hrs by LC-MS/MS analysis; type: ADME, organism-based; settings: in vivo
Method in brief: (§3)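 C57BL6 mice, 25–30 g, 8.5 weeks old, given 100 mg/kg (IA or 4-MI equivalent) orally in 10% DMSO/80% PEG/10% HBS, freshly prepared; killed at 0.25–24 h, n = 3 per time point; acidified plasma and stabilized skin homogenates, methanol precipitation with internal standards, LC-MS/MS (orbitrap); PK parameters as mean ± SEM.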

[11] = Prodrug conversion in C57BL6 mouse skin assessed as itaconic acid Cmax at 100 mg/kg, po measured after 24 hrs by LC-MS/MS analysis; type: ADME, organism-based, Skin of body; settings: in vivo; method in brief: as §3
[12] = Immunomodulatory activity in NHEK cells assessed as inhibition of IFN-gamma induced CXCL11 expression at 30 to 100 uM by TaqMan RTPCR analysis relative to control; type: functional, Homo sapiens; settings: dose 30-100 µM
Method in brief: (§4)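 Primary human keratinocytes seeded, held overnight at 37 °C, 5% CO2, then stimulated with Poly(I:C) 50 μg/mL plus IFNγ 5 ng/mL, with or without prodrug at 1, 10, 30 or 100 μM; gene induction measured at 8 h.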

[13] = Prodrug conversion in C57BL6 mouse plasma assessed as itaconic acid Cmax at 100 mg/kg, po measured after 24 hrs by LC-MS/MS analysis; type: ADME, organism-based; settings: in vivo; method in brief: as §3
[14] = Prodrug conversion in C57BL6 mouse plasma assessed as itaconic acid Tmax at 100 mg/kg, po measured after 24 hrs by LC-MS/MS analysis; type: ADME, organism-based; settings: in vivo; method in brief: as §3
[15] = Prodrug conversion in C57BL6 mouse skin assessed as itaconic acid Tmax at 100 mg/kg, po measured after 24 hrs by LC-MS/MS analysis; type: ADME, organism-based, Skin of body; settings: in vivo; method in brief: as §3
[16] = Prodrug conversion in C57BL6 mouse skin assessed as itaconic acid half life at 100 mg/kg, po measured after 24 hrs by LC-MS/MS analysis; type: ADME, organism-based, Skin of body; settings: in vivo; method in brief: as §3
[17] = Prodrug conversion in C57BL6 mouse skin assessed as itaconic acid AUC (0 to t) at 100 mg/kg, po measured after 24 hrs by LC-MS/MS analysis; type: ADME, organism-based, Skin of body; settings: in vivo
[18] = Prodrug conversion in C57BL6 mouse plasma assessed as itaconic acid AUC (0 to t) at 100 mg/kg, po measured after 24 hrs by LC-MS/MS analysis; type: ADME, organism-based; settings: in vivo
[19] = Immunomodulatory activity in NHEK cells assessed as inhibition of Poly(I:C)/IFN-gamma induced IL-1 beta expression at >= 10 uM by TaqMan RTPCR analysis relative to control; type: functional, Homo sapiens; design: scale not given: the % may be the effect or the level left; method in brief: as §4
[20] = Cytotoxicity against NHEK cells assessed as cell viability at 100 uM measured after 8 hrs by CellTiter-Glo assay relative to control; type: toxicity, cell-based; settings: human
Method in brief: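 Primary normal human epidermal keratinocytes, expanded and seeded, exposed to 1, 10, 30 or 100 μM for 8 h; viability by CellTiter-Glo luminescence as % viable.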

[21] = Immunomodulatory activity in NHEK cells assessed as inhibition of IFN-gamma induced CXCL11 expression at 100 uM by TaqMan RTPCR analysis relative to control; type: functional; settings: Homo sapiens; method in brief: as §4
[22] = Immunomodulatory activity in NHEK cells assessed as inhibition of IFN-gamma induced CXCL10 expression at 100 uM by TaqMan RTPCR analysis relative to control; type: functional; settings: Homo sapiens; method in brief: as §4
NHEK [23] = test: Immunomodulatory activity in NHEK cells assessed as inhibition of Poly(I:C)/IFN-gamma induced IL-1 beta expression at 100 uM by TaqMan RTPCR analysis; type: functional, cell-based; settings: Homo sapiens; method in brief: as §4
NHEK [24] = test: Effect on IL-6 expression in NHEK cells at 500 uM preincubated for 2 days and measured after 24 hrs by TaqMan RTPCR analysis; type: functional, cell-based; settings: Homo sapiens, time 2.0 day
NHEK [25] = test: Effect on TLR3 mRNA expression in NHEK cells at 500 uM preincubated for 2 days and measured after 24 hrs by TaqMan RTPCR analysis; type: functional, cell-based; settings: Homo sapiens, time 2.0 day
[26] = Prodrug conversion in C57BL6 mouse plasma assessed as 4-methyl itaconic half life at 100 mg/kg, po measured after 24 hrs by LC-MS/MS analysis; type: ADME, organism-based; settings: in vivo; method in brief: as §3
[27] = Toxicity in C57BL6 mouse assessed as hematological changes at 30 to 100 mg/kg, ip measured after 7 days; type: organism-based; settings: in vivo, 168 h, dose 30-100 mg/kg, time 7 day
[28] = Prodrug conversion in C57BL6 mouse skin assessed as 4-methyl itaconic AUC (0 to t) at 100 mg/kg, po measured after 24 hrs by LC-MS/MS analysis; type: ADME, organism-based, Skin of body; settings: in vivo
[29] = Prodrug conversion in C57BL6 mouse plasma assessed as 4-methyl itaconate Cmax at 100 mg/kg, po measured after 24 hrs by LC-MS/MS analysis; type: ADME, organism-based; settings: in vivo; method in brief: as §3
[30] = Prodrug conversion in C57BL6 mouse plasma assessed as 4-methyl itaconate Tmax at 100 mg/kg, po measured after 24 hrs by LC-MS/MS analysis; type: ADME, organism-based; settings: in vivo; method in brief: as §3
[31] = Prodrug conversion in C57BL6 mouse plasma assessed as 4-methyl itaconic AUC (0 to t) at 100 mg/kg, po measured after 24 hrs by LC-MS/MS analysis; type: ADME, organism-based; settings: in vivo
[32] = Prodrug conversion in C57BL6 mouse skin assessed as 4-methyl itaconate Cmax at 100 mg/kg, po measured after 24 hrs by LC-MS/MS analysis; type: ADME, organism-based, Skin of body; settings: in vivo; method in brief: as §3
[33] = Prodrug conversion in C57BL6 mouse skin assessed as 4-methyl itaconic half life at 100 mg/kg, po measured after 24 hrs by LC-MS/MS analysis; type: ADME, organism-based, Skin of body; settings: in vivo; method in brief: as §3
[34] = Prodrug conversion in C57BL6 mouse skin assessed as 4-methyl itaconate Tmax at 100 mg/kg, po measured after 24 hrs by LC-MS/MS analysis; type: ADME, organism-based, Skin of body; settings: in vivo; method in brief: as §3
[35] = Prodrug conversion in po dosed C57BL6 mouse skin assessed as 4-methyl itaconic concentration measured after 24 hrs; type: ADME, organism-based, Skin of body; settings: in vivo
[36] = Toxicity in C57BL6 mouse assessed as body weight loss at 30 to 100 mg/kg, ip administrated daily and measured after 7 days; type: organism-based; settings: in vivo, 168 h, dose 30-100 mg/kg, time 7 day

Compound	Stability [1]	Stability [2]	Stability [3]	Stability [4]	Stability [5]	Stability [6]	Stability [7]	permeability [8]	further results
C=C(CC(=O)OCCCOCCCCCCCCCCCCCCCC)C(=O)OC	101%	97%	109%	90%	61%	89%	98%	–	–
C=C(CC(=O)OCOC(=O)OC(C)C)C(=O)O	29%	44%	104%	53%	4.9%	0%	79%	–	–
C=C(CC(=O)OC)C(=O)OCOC(=O)C(C)(C)C	15%	94%	99%	0%	5.3%	0%	109%	33.2 10^-6 cm/s	–
C=C(CC(=O)OC)C(=O)OCCCOCCCCCCCCCCCCCCCC	94%	75%	103%	32%	67%	44%	108%	–	–
C=C(CC(=O)OCc1oc(=O)oc1C)C(=O)OCc1oc(=O)oc1C	30%	91%	102%	0%	0%	0%	91%	17 10^-6 cm/s	–
C=C(CC(=O)OCOC(=O)C(C)(C)C)C(=O)OCOC(=O)C(C)(C)C	0%	104%	106%	0%	0%	0%	92%	35.8 10^-6 cm/s	–
C=C(CC(=O)OCCCOCCCCCCCCCCCCCCCC)C(=O)O	87%	65%	91%	68%	100%	92%	90%	3.2 10^-6 cm/s	–
C=C(CC(=O)OC)C(=O)OCc1oc(=O)oc1C	76%	99%	98%	0%	16%	0%	87%	15.4 10^-6 cm/s	–
C=C(CC(=O)OCOC(=O)OC(C)C)C(=O)OCOC(=O)OC(C)C	1.1%	47%	104%	0%	2.5%	0%	–	35.9 10^-6 cm/s	inhibition at 100 µM [9]: > 90%; t1/2 [10]: 85.2 min; Cmax [11]: 65.9 nmol/g; inhibition (INH) [12]: >50%; Cmax [13]: 83.8 µM; Tmax [14]: 15 min; Tmax [15]: 60 min; t1/2 [16]: 199 min; AUCt [17]: 173 nmol·h/g; AUCt [18]: 108 µM·h; Activity [19]: >50%; Activity [20]: > 80%
C=C(CC(=O)OCOC(=O)OC(C)C)C(=O)OC	0%	63%	98%	0%	0%	0%	94%	29.3 10^-6 cm/s	inhibition at 100 µM [21]: < 50%; inhibition at 100 µM [22]: < 50%; Activity (NHEK [23]): Active; Activity [20]: > 80%
C=C(CC(=O)OCc1oc(=O)oc1C)C(=O)O	93%	0%	109%	0%	74%	20%	88%	–	–
C=C(CC(=O)O)C(=O)O	–	–	–	–	–	–	–	–	Activity (NHEK [24]): inactive; Activity (NHEK [25]): inactive
C=C(CC(=O)OCc1oc(=O)oc1C)C(=O)OC	56%	69%	100%	0%	0%	0%	97%	16.3 10^-6 cm/s	–
C=C(CC(=O)OC)C(=O)OCOC(=O)OC(C)C	1.6%	102%	108%	0%	0%	0%	103%	35.3 10^-6 cm/s	t1/2 [26]: 52.2 min; Activity [27]: Non-toxic; AUCt [28]: 234 nmol·h/g; Cmax [29]: 349 µM; inhibition at 100 µM [9]: > 90%; Tmax [30]: 30 min; AUCt [31]: 415 µM·h; inhibition (INH) [12]: >50%; Cmax [32]: 192 nmol/g; t1/2 [33]: 58.2 min; Activity [19]: >50%; Tmax [34]: 60 min; Activity [20]: > 80%; Drug metabolism [35]: > 100 µM; Activity [36]: Non-toxic
C=C(CC(=O)OCOC(=O)C(C)(C)C)C(=O)O	40%	22%	100%	83%	14%	3%	74%	0.08 10^-6 cm/s	–
C=C(CC(=O)OCOC(=O)C(C)(C)C)C(=O)OC	9.4%	86%	101%	0%	0%	0%	104%	35.2 10^-6 cm/s	–
C=C(CC(=O)OC)C(=O)O	–	–	–	–	–	–	–	–	Activity (NHEK [24]): inactive; Activity (NHEK [25]): inactive
